Measurements taken from ChEMBL document CHEMBL1121680, “2,4-Diamino-5-benzylpyrimidines and analogues as antibacterial agents. 5. 3',5'-Dimethoxy-4'-substituted-benzyl analogues of trimethoprim” (J Med Chem, 1981).
pIC50: −log10 of the molar value.

Key:
[1] = target: T1, Dihydrofolate reductase (Rattus norvegicus) (UniProt Q920D2); experiment: Percent inhibition of compound against Dihydrofolate Reductase of rat liver at 27400 M
T1 sequence (whole entry): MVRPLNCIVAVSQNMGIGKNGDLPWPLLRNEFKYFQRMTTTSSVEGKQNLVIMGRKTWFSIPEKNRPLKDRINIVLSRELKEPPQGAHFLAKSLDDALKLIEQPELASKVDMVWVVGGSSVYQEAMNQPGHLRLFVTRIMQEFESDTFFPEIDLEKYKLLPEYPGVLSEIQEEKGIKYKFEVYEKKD

Oryctolagus cuniculus = experiment: Peak serum concentration reached within 1 hr of administration of 5 mg/kg oral dose; assay type: functional, organism-based; design: dose 5 mg/kg
[2] = target: T1, Dihydrofolate reductase (Rattus norvegicus); experiment: PCompound was tested for inhibitory activity against Dihydrofolate reductase of rat liver at 40000 M
Dihydrofolate reductase [3] = target: T2, Dihydrofolate reductase (Rattus norvegicus, UniProt Q920D2); experiment: Inhibition of rat liver Dihydrofolate reductase.; settings: read-out: I50
T2 sequence (Q920D2 whole entry): T1 sequence (whole entry)

Proteus vulgaris [4] = experiment: Antimicrobial activity against Proteus vulgaris CN329 in mice in experiment 2; assay type: functional, Mus musculus
Mus musculus [5] = experiment: Half-life in serum of mice after oral administration of 2 mg dose; assay type: functional, organism-based
Outline: (§1)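 Single po dose (10 or 2 mg per mouse) to groups of three mice (18–20 g); ~0.2 mL blood drawn from supraorbital plexus at 10–360 min and pooled; serum drug level assayed microbiologically with Bacillus pumilus as test organism. Half-life calculated from curve slopes once compound apparently evenly distributed.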

Staphylococcus aureus [6] = experiment: Antimicrobial activity against Staphylococcus aureus CN491 in mice in experiment 2; assay type: functional, Mus musculus
Mus musculus [7] = experiment: Concentration of compound in serum of mouse 180 min after oral administration of 2 mg dose; assay type: functional, organism-based; outline: as §1
Mus musculus [8] = experiment: Half-life in serum of mice after oral administration of 10 mg dose; assay type: functional, organism-based; outline: as §1
Streptococcus pyogenes [9] = experiment: Antimicrobial activity against streptococcus pyogenes CN10 in mice in experiment 3; assay type: functional, Mus musculus
Escherichia coli [10] = experiment: Antimicrobial activity against Escherichia coli CN348 in mice in experiment 2; assay type: functional, Mus musculus
Klebsiella pneumoniae [11] = experiment: Antimicrobial activity against Klebsiella pneumoniae CN3632 in mice in experiment 3; assay type: functional, Mus musculus
Escherichia coli [12] = experiment: Antimicrobial activity against Escherichia coli CN348 in mice in experiment 1; assay type: functional, Mus musculus
Mus musculus [13] = experiment: Concentration of compound in serum of mouse 360 min after oral administration of 10 mg dose; assay type: functional, organism-based; outline: as §1
Streptococcus pyogenes [14] = experiment: Antimicrobial activity against streptococcus pyogenes CN10 in mice in experiment 2; assay type: functional, Mus musculus
Mus musculus [15] = experiment: Concentration of compound in serum of mouse 10 min after oral administration of 10 mg dose; assay type: functional, organism-based; outline: as §1
Staphylococcus aureus [16] = experiment: Antimicrobial activity against Staphylococcus aureus CN491 in mice in experiment 3; assay type: functional, Mus musculus
Mus musculus [17] = experiment: Concentration of compound in serum of mouse 180 min after oral administration of 10 mg dose; assay type: functional, organism-based; outline: as §1
Klebsiella pneumoniae [18] = experiment: Antimicrobial activity against Klebsiella pneumoniae CN3632 in mice in experiment 1; assay type: functional, Mus musculus
Mus musculus [19] = experiment: Concentration of compound in serum of mouse 90 min after oral administration of 10 mg dose; assay type: functional, organism-based; outline: as §1
Proteus vulgaris [20] = experiment: Antimicrobial activity against Proteus vulgaris CN329 in mice in experiment 1; assay type: functional, Mus musculus
Mus musculus [21] = experiment: Concentration of compound in serum of mouse 30 min after oral administration of 10 mg dose; assay type: functional, organism-based; outline: as §1
Mus musculus [22] = experiment: Concentration of compound in serum of mouse 360 min after oral administration of 2 mg dose; assay type: functional, organism-based; outline: as §1
Escherichia coli [23] = experiment: Antimicrobial activity against Escherichia coli CN348 in mice in experiment 3; assay type: functional, Mus musculus
Mus musculus [24] = experiment: Concentration of compound in serum of mouse 90 min after oral administration of 2 mg dose; assay type: functional, organism-based; outline: as §1
Mus musculus [25] = experiment: Concentration of compound in serum of mouse 30 min after oral administration of 2 mg dose; assay type: functional, organism-based; outline: as §1
Mus musculus [26] = experiment: Concentration of compound in serum of mouse 10 min after oral administration of 2 mg dose; assay type: functional, organism-based; outline: as §1
Staphylococcus aureus [27] = experiment: Antimicrobial activity against Staphylococcus aureus CN491 in mice in experiment 1; assay type: functional, Mus musculus
[28] = target: T1, Dihydrofolate reductase (Rattus norvegicus); experiment: Compound was tested for inhibitory activity against Dihydrofolate reductase of rat liver at 29000 M
[29] = target: T1, Dihydrofolate reductase (Rattus norvegicus); experiment: Compound was tested for inhibitory activity against Dihydrofolate reductase of rat liver at 2000 M
[30] = target: T1, Dihydrofolate reductase (Rattus norvegicus); experiment: Percent inhibition of compound against Dihydrofolate Reductase(DHFR) of rat liver at 40000 M
[31] = target: T1, Dihydrofolate reductase (Rattus norvegicus); experiment: Compound was tested for inhibitory activity against Dihydrofolate reductase of rat liver at 2400 M
Mus musculus [32] = species on record: Mus musculus; settings: Serum
Mus musculus [33] = species on record: Mus musculus; settings: Serum; remark: listed apart in the source
[34] = target: T1, Dihydrofolate reductase (Rattus norvegicus); experiment: Compound was tested for inhibitory activity against Dihydrofolate reductase of rat liver at 40000 M
[35] = target: T1, Dihydrofolate reductase (Rattus norvegicus); experiment: Compound was tested for inhibitory activity against Dihydrofolate reductase of rat liver at 22400 M
Dihydrofolate reductase [36] = target: T2, Dihydrofolate reductase; experiment: Compound was tested for inhibitory activity against Dihydrofolate Reductase of rat liver; settings: read-out: I50

COc1cc(Cc2cnc(N)nc2N)cc(OC)c1OCC(O)CO (stereo not given)
inhibition [1]: 32%

COCCOc1c(OC)cc(Cc2cnc(N)nc2N)cc1OC
Concentration (Oryctolagus cuniculus): 2 µg/mL
inhibition [2]: 16%

COc1cc(Cc2cnc(N)nc2N)cc(OC)c1OCCCl
pIC50 (Dihydrofolate reductase [3]): 3.22

COc1cc(Cc2cnc(N)nc2N)cc(OC)c1OCCCCl
ED50 (Proteus vulgaris [4]): >10 mg mouse-1
T1/2 (Mus musculus [5]): 1.9 h
ED50 (Staphylococcus aureus [6]): >10 mg mouse-1
Concentration (Mus musculus [7]): 0.7 µg/mL
T1/2 (Mus musculus [8]): 2.4 h
ED50 (Streptococcus pyogenes [9]): 7.2 mg mouse-1
ED50 (Escherichia coli [10]): 9.4 mg mouse-1
ED50 (Klebsiella pneumoniae [11]): >10 mg mouse-1
ED50 (Escherichia coli [12]): 6.2 mg mouse-1
Concentration (Mus musculus [13]): 7 µg/mL
ED50 (Streptococcus pyogenes [14]): 3.3 mg mouse-1
Concentration (Mus musculus [15]): 41 µg/mL
ED50 (Staphylococcus aureus [16]): 7.1 mg mouse-1
Concentration (Mus musculus [17]): 15 µg/mL
ED50 (Klebsiella pneumoniae [18]): 1 mg mouse-1
pIC50 (Dihydrofolate reductase [3]): 3.60
Concentration (Mus musculus [19]): 26 µg/mL
ED50 (Proteus vulgaris [20]): 8.2 mg mouse-1
Concentration (Mus musculus [21]): 31 µg/mL
Concentration (Mus musculus [22]): 0.24 µg/mL
ED50 (Escherichia coli [23]): >10 mg mouse-1
Concentration (Mus musculus [24]): 1.3 µg/mL
Concentration (Mus musculus [25]): 2.9 µg/mL
Concentration (Mus musculus [26]): 7 µg/mL
ED50 (Staphylococcus aureus [27]): 2.1 mg mouse-1

COc1cc(COc2c(OC)cc(Cc3cnc(N)nc3N)cc2OC)cc(OC)c1OC
pIC50 (Dihydrofolate reductase [3]): 4.82

CCc1c(OC)cc(Cc2cnc(N)nc2N)cc1OC
pIC50 (Dihydrofolate reductase [3]): 3.70

COc1cc(Cc2cnc(N)nc2N)cc(OC)c1Oc1ccc(NC(=O)CBr)cc1
inhibition [28]: 37%

COc1cc(Cc2cnc(N)nc2N)cc(OC)c1C
pIC50 (Dihydrofolate reductase [3]): 3.92

COc1cc(Cc2cnc(N)nc2N)cc(OC)c1OCc1ccc([N+](=O)[O-])cc1
inhibition [29]: 23%

COc1cc(Cc2cnc(N)nc2N)cc(OC)c1OC(C)C
inhibition [30]: 9%

COc1cc(Cc2cnc(N)nc2N)cc(OC)c1OCCCCCCN1C(=O)c2ccccc2C1=O
inhibition [31]: 25%

CCCCCCOc1c(OC)cc(Cc2cnc(N)nc2N)cc1OC
pIC50 (Dihydrofolate reductase [3]): 3.70

COc1cc(Cc2cnc(N)nc2N)cc(OC)c1OC
T1/2 (Mus musculus [32]): 2.7 h
Concentration (Oryctolagus cuniculus): 2 µg/mL
T1/2 (Mus musculus [33]): 0.76 h

COc1cc(Cc2cnc(N)nc2N)cc(OC)c1OCCN
inhibition [34]: 38%

CCCCOc1c(OC)cc(Cc2cnc(N)nc2N)cc1OC
pIC50 (Dihydrofolate reductase [3]): 3.24

COc1cc(Cc2cnc(N)nc2N)cc(OC)c1OCC(=O)O
inhibition [35]: 20%

COc1cc(Cc2cnc(N)nc2N)cc(OC)c1OCCCN1C(=O)c2ccccc2C1=O
pIC50 (Dihydrofolate reductase [3]): 4.16

CCCOc1c(OC)cc(Cc2cnc(N)nc2N)cc1OC
pIC50 (Dihydrofolate reductase [36]): 3.60
